The source made the active and inactive calls. No cut-off for these calls is given here.
Assays:
Rattus norvegicus [1] = assay: Antiinflammatory activity against Wistar-Bratislava albino rat assessed as neutrophil count at 3.2 mg/kg, ip (Rbv = 55.6+/-1.32%); format: functional; conditions: route intraperitoneal
Rattus norvegicus [2] = assay: Antiinflammatory activity against Wistar-Bratislava albino rat assessed as leukocyte count at 3.2 mg/kg, ip (Rbv = 4952.7+/-436.9 number/mm'3); format: functional; conditions: route intraperitoneal
Rattus norvegicus [3] = assay: Antiinflammatory activity against Wistar-Bratislava albino rat assessed as monocyte count at 3.2 mg/kg, ip (Rbv = 7.6+/-0.45%); format: functional; conditions: route intraperitoneal
Rattus norvegicus [4] = assay: Antiinflammatory activity against Wistar-Bratislava albino rat assessed as lymphocyte count at 3.2 mg/kg, ip (Rbv = 37+/-2.2%); format: functional; conditions: route intraperitoneal
Rattus norvegicus [5] = assay: Antiinflammatory activity against Wistar-Bratislava albino rat assessed as reduction serum nitrate/nitrite concentration at 3.2 mg/kg, ip; format: functional, organism-based; design: dose 3.2 mg/kg
How it was run: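 In rats given turpentine oil 0.6 mL/100 g i.m. plus i.p. treatment in 1% carboxymethyl cellulose suspension, serum nitrate was reduced to nitrite with VCl3 in acidic solution. Griess reagents (SULF, NEDD) were then added, and absorbance at 540 nm was read after about 30-45 min incubation.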

Rattus norvegicus [6] = species on record: Rattus norvegicus; assay: Induction of phagocytosis in Wistar-Bratislava albino rat PMNC using Escherichia coli suspension assessed as reduction in phagocytosis index after 30 mins; format: functional
Rattus norvegicus [7] = species on record: Rattus norvegicus; assay: Induction of phagocytosis in Wistar-Bratislava albino rat PMNC using Escherichia coli suspension assessed as reduction in phagocytosis activity after 30 mins; format: functional

SMILES	Activity (Rattus norvegicus [1]) [%]	Activity (Rattus norvegicus [2])	Activity (Rattus norvegicus [3]) [%]	Activity (Rattus norvegicus [4]) [%]	Activity (Rattus norvegicus [5])	Activity (Rattus norvegicus [6])	Activity (Rattus norvegicus [7])
Cc1ccc(-c2nc(CC(=O)N/N=C\c3ccc(OCc4csc(-c5ccc(Br)cc5)n4)cc3)cs2)cc1	68.28	7314.28 /mm3	2.71	28.57			
O=C(COc1ccc2c(=O)cc(-c3ccccc3)oc2c1)N/N=C/c1cccc(OCc2csc(-c3ccccc3)n2)c1	71.71	12100 /mm3	2.6	24	Active		
O=C(Cc1csc(-c2cccc(C(F)(F)F)c2)n1)N/N=C\c1ccc(OCc2csc(-c3ccc(Br)cc3)n2)cc1	63.14	7402.85 /mm3	3.14	32	inactive		
Cc1ccc(-c2nc(CC(=O)N/N=C\c3ccc(OCC(=O)c4sc(-c5ccccc5)nc4C)cc3)cs2)cc1	66	8742.85 /mm3	2.43	32.14	Active	Active	Active
O=C(Cc1csc(-c2cccc(C(F)(F)F)c2)n1)N/N=C/c1cccc(OCc2csc(-c3ccc(Br)cc3)n2)c1	70.86	6914.28 /mm3	2.86	23.43	Active		Active
O=C(COc1ccc2c(=O)cc(-c3ccccc3)oc2c1)N/N=C\c1ccc(OCc2csc(-c3ccccc3)n2)cc1	76	8228.57 /mm3	3.71	23.57	inactive	Active	Active
Cc1ccc(-c2nc(CC(=O)N/N=C/c3ccccc3OCc3csc(-c4ccc(Br)cc4)n3)cs2)cc1	67.71	9300 /mm3	2.86	29.14	inactive		
Cc1nc(-c2ccccc2)sc1C(=O)COc1ccc(/C=N\NC(=O)Cc2csc(-c3cccc(C(F)(F)F)c3)n2)cc1	78	10200 /mm3	2	18	Active	Active	
Cc1ccc(-c2nc(CC(=O)N/N=C\c3ccc(OCc4csc(-c5ccccc5)n4)cc3)cs2)cc1	52.57	3271.43 /mm3	1.86	21.43	inactive		
O=C(Cc1csc(-c2cccc(C(F)(F)F)c2)n1)N/N=C/c1ccccc1OCc1csc(-c2ccc(Br)cc2)n1	68.85	7837.14 /mm3	2.57	24.71		Active	Active
O=C(COc1ccc2c(=O)cc(-c3ccccc3)oc2c1)N/N=C/c1cccc(OCc2csc(-c3ccc(Br)cc3)n2)c1	57.43	8000 /mm3	3.28	39.86	Active	Active	Active
Cc1cnc(NC(=O)C2=C(O)c3ccccc3S(=O)(=O)N2C)s1 [MELOXICAM]	66.57	7660 /mm3	2	32.28			
O=C(Cc1csc(-c2cccc(C(F)(F)F)c2)n1)N/N=C/c1cccc(OCc2csc(-c3ccccc3)n2)c1	61.71	9540 /mm3	2.4	32.28		Active	Active
O=C(Cc1csc(-c2cccc(C(F)(F)F)c2)n1)N/N=C\c1ccc(OCc2csc(-c3ccccc3)n2)cc1	82.28	5664.28 /mm3	2	20.71	inactive	Active	Active
Cc1ccc(-c2nc(CC(=O)N/N=C/c3cccc(OCc4csc(-c5ccccc5)n4)c3)cs2)cc1	73.29	8620 /mm3	2.86	19.71	inactive		

— ChEMBL document CHEMBL1667748, “Synthesis and anti-inflammatory evaluation of some new acyl-hydrazones bearing 2-aryl-thiazole” (2011)
